Data set [1] concerns Human immunodeficiency virus. The data set can be described thus: Antiviral activity against HIV infected in human CEM cells assessed as inhibition of HIV-induced CEM giant cell formation after 4 days by microscopy. As to conditions: Human immunodeficiency virus 1, CCRF-CEM, 96 h.
In the next data set the test system is Vero. Put plainly: Cytotoxicity against african green monkey Vero cells. Format: cell-based. As to conditions: chlorocebus sabaeus.
Another data set relates to Hepatitis C virus. The data set can be described thus: Antiviral activity against HCV infected in Huh7 cells assessed as inhibition of viral RNA replication after 5 days by RT-PCR Assay. Format: functional, Hepacivirus hominis, Huh-7. The procedure, abridged:
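Huh 7 Clone B cells carrying subgenomic HCV replicon RNA, seeded 3000 cells/well, compound added at 10 μM in triplicate right after seeding; 5 days at 37 °C, 5% CO2. Total RNA extracted; replicon RNA and rRNA internal control amplified by one-step multiplex real-time RT-PCR. Activity as ΔCt versus no-drug control (ΔCt 3.3 = 1-log reduction); ΔCt converted to fraction of starting material for % inhibition.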

The next data set has as its system PBMC. Put plainly: Cytotoxicity against human PBMC cells. Format: cell-based.
The test system of another data set is CCRF-CEM. The data set can be described thus: Cytotoxicity against human CEM cells. It is filed as cell-based.
In a further data set the test system is HEL. The data set can be described thus: Cytotoxicity against human HEL cells after 3 days by Coulter counting method. Particulars: 72 h. It is filed as cell-based.
In another data set the test system is Human betaherpesvirus 5. Put plainly: Antiviral activity against human Cytomegalovirus AD169 infected in HEL cells assessed as inhibition of virus-induced cytopathicity after. Particulars: Human betaherpesvirus 5, AD169, HEL. Format: functional, organism-based. On the technique in general: Damage to the host cells serves as the signal in cytopathic effect assays.

By EC50 is commonly meant the concentration that produces a half-maximal response. In general, EC90 refers to the concentration needed for an effect of 90%. As a reminder, the CC50 is the concentration at which the toxic effect on the cells reaches its halfway point. For the compound `CCCCCCc1ccc(-c2cn(C/C=C/CP(=O)(OCOC(=O)C(C)(C)C)OCOC(=O)C(C)(C)C)nn2)cc1`, the EC50 in data set [1] was determined as 43.9 µM. In addition, the EC90 in data set [1] is over 100 µM. Further, the CC50 is 10.4 µM in the data set with Vero, 5.9 µM in the data set with PBMC and 16.1 µM in the data set on CCRF-CEM. Also, the “inhibition (INH)” value with Hepatitis C virus worked out at 95%.
Consider `CC(C)(C)C(=O)OCOP(=O)(C/C=C/Cn1cc(-c2ccc(OC(F)(F)F)cc2)nn1)OCOC(=O)C(C)(C)C`, for which the half-maximal effective concentration (EC50) in data set [1] was determined as 55.2 µM. In data set [1], the 90% effect concentration (EC90) was over 100 µM. For the same compound, the CC50 with Vero is 12.7 µM; in the data set with PBMC it was 19.6 µM; with CCRF-CEM, 37.6 µM. Also, the “inhibition (INH)” value in the data set with Hepatitis C virus is given as 60.6%.
Turning to `CC(C)(C)C(=O)OCOP(=O)(C/C=C/Cn1cc(-c2ccc(F)cc2)nn1)OCOC(=O)C(C)(C)C`, in data set [1], the EC50 is over 100 µM. The 90% effect concentration (EC90) in data set [1] is over 100 µM. In addition, the values for the CC50 in the data set with Vero, with PBMC and in the data set with CCRF-CEM were 47 µM, 61.9 µM and 31.6 µM, respectively. For the same compound, the “inhibition (INH)” value with Hepatitis C virus stood at 84.3%.
As for `COc1cc(OC)cc(-c2cn(C/C=C/CP(=O)(OCOC(=O)C(C)(C)C)OCOC(=O)C(C)(C)C)nn2)c1`, the concentration for a half-maximal effect (EC50) in data set [1] was over 100 µM. Further, the EC90 in data set [1] is over 100 µM. In addition, the results for the CC50 in the data set on Vero, in the data set on PBMC and in the data set with CCRF-CEM were 86.8 µM, over 100 µM and 68.2 µM, respectively. The “inhibition (INH)” value in the data set with Hepatitis C virus is reported as 20.8%.
As to `CC(C)(C)C(=O)OCOP(=O)(C/C=C/Cn1cc(CO)nn1)OCOC(=O)C(C)(C)C`, the EC50 in data set [1] is over 100 µM; with Human betaherpesvirus 5, 9.9 µM. For the same compound, the 90% effect concentration (EC90) in data set [1] was over 100 µM. In addition, the CC50 in the data set with HEL worked out at 100 µM; in the data set on Vero, 87.1 µM; in the data set on PBMC, 73.2 µM; in the data set with CCRF-CEM, 57.4 µM. The “inhibition (INH)” value with Hepatitis C virus came to 78.1%.
For `CC(C)(C)C(=O)OCOP(=O)(C/C=C/Cn1cc(-c2cccs2)nn1)OCOC(=O)C(C)(C)C`, the EC50 in data set [1] was 62.3 µM. Moreover, the EC90 in data set [1] was over 100 µM. In addition, the results for the CC50 in the data set on Vero, in the data set on PBMC and in the data set with CCRF-CEM were 17.1 µM, 32.9 µM and 31.6 µM, respectively. Further, the “inhibition (INH)” value with Hepatitis C virus is recorded as 0.2%.
For the compound `CCCCCCCCc1cn(C/C=C/CP(=O)(OCOC(=O)C(C)(C)C)OCOC(=O)C(C)(C)C)nn1`, the EC50 in data set [1] is over 100 µM. Besides, the EC90 in data set [1] was over 100 µM. In addition, the figures for the CC50 with Vero, in the data set with PBMC and with CCRF-CEM were 10.3 µM, 19.8 µM and 16.8 µM, respectively. Also, in the data set on Hepatitis C virus, the “inhibition (INH)” value is 88.7%.
In the case of `CC(C)(C)C(=O)OCOP(=O)(C/C=C/Cn1cc(C(N)=O)nn1)OCOC(=O)C(C)(C)C`, the EC50 in data set [1] was 70.5 µM. For the same compound, the EC90 in data set [1] was over 100 µM. For the same compound, the CC50 turned out to be 80.6 µM in the data set with Vero, 62.4 µM in the data set on PBMC and 52.9 µM with CCRF-CEM. Moreover, the “inhibition (INH)” value with Hepatitis C virus was 86.5%.
On to `CC(C)(C)C(=O)OCOP(=O)(C/C=C/Cn1ccc(N)nc1=O)OCOC(=O)C(C)(C)C`, for which, in data set [1], the EC50 is 70.4 µM. Further, the EC90 in data set [1] was over 100 µM. Also, the CC50 in the data set with Vero, in the data set on PBMC and with CCRF-CEM was over 100 µM in each case. In the data set on Hepatitis C virus, the “inhibition (INH)” value was found to be 80.4%.
`CC(C)(C)C(=O)OCOP(=O)(C/C=C/Cn1cc(F)c(N)nc1=O)OCOC(=O)C(C)(C)C`: the “inhibition (INH)” value with Hepatitis C virus turned out to be 73.6%.
Consider `COC(=O)c1nccn(C/C=C/CP(=O)(OCOC(=O)C(C)(C)C)OCOC(=O)C(C)(C)C)c1=O`, for which, in data set [1], the EC50 was over 100 µM. Further, the EC90 in data set [1] was over 100 µM. The CC50 in the data set on Vero, in the data set with PBMC and in the data set with CCRF-CEM was over 100 µM each time. In addition, the “inhibition (INH)” value with Hepatitis C virus stood at 76.9%.
On to `CC(C)(C)C(=O)OCOP(=O)(C/C=C/Cn1ccnc(C(N)=O)c1=O)OCOC(=O)C(C)(C)C`, for which, in data set [1], the EC50 was over 100 µM. The EC90 in data set [1] was over 100 µM. For the same compound, the CC50 in the data set with Vero, with PBMC and in the data set with CCRF-CEM was over 100 µM each time. The “inhibition (INH)” value in the data set with Hepatitis C virus is 60%.
In the case of `CC(C)(C)C(=O)OCOP(=O)(C/C=C/Cn1cnc(C(N)=O)n1)OCOC(=O)C(C)(C)C`, in data set [1], the EC50 is over 100 µM. The EC90 in data set [1] was over 100 µM. Besides, the figures for the cytotoxic concentration (CC50) with Vero, in the data set on PBMC and with CCRF-CEM were 86.8 µM, 58.3 µM and 41.8 µM, respectively. Besides, the “inhibition (INH)” value in the data set with Hepatitis C virus was found to be 73.9%.
As for `CC(C)(C)C(=O)OCOP(=O)(C/C=C/Cn1ccnn1)OCOC(=O)C(C)(C)C`, the EC50 in data set [1] is over 100 µM. The EC90 in data set [1] was over 100 µM. In addition, the CC50 in the data set with Vero was 87.9 µM; with PBMC it was 93.1 µM; in the data set on CCRF-CEM, 81.8 µM. Also, the “inhibition (INH)” value with Hepatitis C virus came to 85.9%.
Consider `CC(C)(C)C(=O)OCOP(=O)(C/C=C/Cn1cc(C(=O)O)nn1)OCOC(=O)C(C)(C)C`, for which the EC50 in data set [1] was over 100 µM. The EC90 in data set [1] is over 100 µM. Also, the CC50 in the data set with Vero, in the data set with PBMC and in the data set on CCRF-CEM was over 100 µM each time. For the same compound, the “inhibition (INH)” value in the data set with Hepatitis C virus was 53.8%.
`CC(C)(C)C(=O)OCOP(=O)(C/C=C/Cn1cc(-c2ccccc2)nn1)OCOC(=O)C(C)(C)C`: the EC50 in data set [1] is 35.8 µM. Further, in data set [1], the EC90 was over 100 µM. In addition, the CC50 came to 15.6 µM with Vero, 16 µM in the data set with PBMC and 31.6 µM in the data set with CCRF-CEM. For the same compound, the “inhibition (INH)” value in the data set with Hepatitis C virus is reported as 83.1%.
Take `CCCc1ccc(-c2cn(C/C=C/CP(=O)(OCOC(=O)C(C)(C)C)OCOC(=O)C(C)(C)C)nn2)cc1`: the EC50 in data set [1] is 31.6 µM. Besides, the EC90 in data set [1] is over 100 µM. Besides, the values for the CC50 with Vero, with PBMC and in the data set on CCRF-CEM were 41 µM, 35.9 µM and 55.3 µM, respectively. Besides, the “inhibition (INH)” value in the data set on Hepatitis C virus is recorded as 95.6%.
On to `Nc1ccn(C[C@@H](CO)OCP(=O)(O)O)c(=O)n1` [CIDOFOVIR], for which the CC50 in the data set on HEL is over 350 µM.
Still for that read-out and setting: in the case of `Nc1nc(O)c2ncn(COC(CO)CO)c2n1` [GANCICLOVIR] it was over 350 µM.

The values are drawn from ChEMBL document CHEMBL2417392, “Synthesis and broad spectrum antiviral evaluation of bis(POM) prodrugs of novel acyclic nucleosides” (Eur J Med Chem, 2013).
